According to ChEMBL document CHEMBL4602702, “Red-Emitting Dibenzodiazepinone Derivatives as Fluorescent Dualsteric Probes for the Muscarinic Acetylcholine M2 Receptor” (J Med Chem, 2020):

Assays:
[1] = target: T1, Muscarinic acetylcholine receptor M1 (Homo sapiens, UniProt P11229); experiment: Displacement of [3H]-QNB from truncated EGFP-fused human muscarinic M1 receptor expressed in HEK293 cells by […]; type: cell-based
T1 sequence (P11229 whole entry): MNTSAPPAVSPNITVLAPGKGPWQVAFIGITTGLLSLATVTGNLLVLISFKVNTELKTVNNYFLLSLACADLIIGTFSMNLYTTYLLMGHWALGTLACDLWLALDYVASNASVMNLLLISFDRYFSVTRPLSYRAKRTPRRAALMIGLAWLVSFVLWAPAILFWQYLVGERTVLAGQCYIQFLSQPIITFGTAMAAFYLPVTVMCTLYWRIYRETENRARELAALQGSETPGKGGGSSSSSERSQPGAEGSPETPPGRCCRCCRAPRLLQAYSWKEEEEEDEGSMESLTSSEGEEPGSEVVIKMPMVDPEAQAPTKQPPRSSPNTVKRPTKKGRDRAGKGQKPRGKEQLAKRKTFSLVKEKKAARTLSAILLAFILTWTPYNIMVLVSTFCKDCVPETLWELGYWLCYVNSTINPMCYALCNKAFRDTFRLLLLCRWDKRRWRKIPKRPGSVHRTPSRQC

[2] = target: T2, Muscarinic acetylcholine receptor M2 (Homo sapiens, UniProt P08172); experiment: (§1) Displacement of 4-(2-((1E,3E)-5-((E)-3,3-Dimethyl-1-(6-oxo-6-((2-(4-(4-(1-(2-oxo-2-(11-oxo-10,11-dihydro-5H-dibenzo[b,e][1,4]diazepin-5-yl)ethyl)piperidin-4-yl)butyl)piperazin-1-yl)ethyl)amino)hexyl)-5-sulfoindolin-2-ylidene)penta-1,3-dien-1-yl)-3,3-dimethyl-3H-indol-1-ium-1-yl)butane-1-sulfonate Bis(hydrotrifluoroacetate) fluorescent tracer from human muscarinic M2 receptor expressed in CHO-K9 cells by FACSCalibur flow cytometry; type: cell-based
T2 sequence (P08172 whole entry): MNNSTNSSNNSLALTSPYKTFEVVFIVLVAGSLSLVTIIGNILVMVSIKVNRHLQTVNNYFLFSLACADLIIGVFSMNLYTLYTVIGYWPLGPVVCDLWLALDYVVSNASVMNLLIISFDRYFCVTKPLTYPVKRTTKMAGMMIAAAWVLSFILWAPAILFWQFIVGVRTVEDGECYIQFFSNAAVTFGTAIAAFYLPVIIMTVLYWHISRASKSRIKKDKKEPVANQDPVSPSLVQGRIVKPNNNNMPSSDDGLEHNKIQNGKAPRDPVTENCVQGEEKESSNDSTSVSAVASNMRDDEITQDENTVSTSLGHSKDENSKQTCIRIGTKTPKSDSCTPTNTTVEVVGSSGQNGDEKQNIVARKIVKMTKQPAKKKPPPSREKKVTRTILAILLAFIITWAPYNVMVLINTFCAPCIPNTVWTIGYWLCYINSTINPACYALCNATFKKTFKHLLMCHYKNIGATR

[3] = target: T2, Muscarinic acetylcholine receptor M2; experiment: Displacement of 4-(2-((1E,3E)-5-((E)-3,3-Dimethyl-1-(6-oxo-6-((2-(4-(4-(1-(2-oxo-2-(11-oxo-10,11-dihydro-5H-dibenzo[b,e][1,4]diazepin-5-yl)ethyl)piperidin-4-yl)butyl)piperazin-1-yl)ethyl)amino)hexyl)-5-sulfoindolin-2-ylidene)penta-1,3-dien-1-yl)-3,3-dimethyl-3H-indol-1-ium-1-yl)butane-1-sulfonate Bis(hydrotrifluoroacetate) fluorescent tracer from human muscarinic M2 receptor expressed in […] cells measured after 60 mins by Hoechst H33342 dye based confocal plate reader assay; type: cell-based
[4] = target: T2, Muscarinic acetylcholine receptor M2; experiment: Displacement of 4-(2-((1E,3E)-5-((E)-3,3-Dimethyl-1-(6-oxo-6-((2-(3-(1-(4-(1-(2-oxo-2-(11-oxo-10,11-dihydro-5H-dibenzo[b,e][1,4]diazepin-5-yl)ethyl)piperidin-4-yl)butyl)-1H-imidazol-4-yl)propanamido)ethyl)-amino)hexyl)-5-sulfoindolin-2-ylidene)penta-1,3-dien-1-yl)-3,3-dimethyl-3H-indol-1-ium-1-yl)butane-1-sulfonateHydrotrifluoroacetate fluorescent tracer from human muscarinic M2 receptor expressed in […] cells measured after 60 mins by Hoechst H33342 dye based confocal plate reader assay; type: cell-based
[5] = target: T2, Muscarinic acetylcholine receptor M2; experiment: as §1, with “competition binding assay” for “FACSCalibur flow cytometry”; type: cell-based; conditions: read-out: pA2 (converted)
Method in brief: (§2)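 High-content imaging competition binding at intact CHO-hM2R cells against fluorescent tracer at 10 nM. Separately, flow cytometry competition with the fluorescent tracer at 1 nM at live cells. Four-parameter logistic fits; mean ± SEM of at least two experiments in duplicate.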

[6] = target: T2, Muscarinic acetylcholine receptor M2; experiment: Displacement of 4-(2-((1E,3E)-5-((E)-1-(6-((3,5-Bis((2-(3-(1-(4-(1-(2-oxo-2-(11-oxo-10,11-dihydro-5H-dibenzo[b,e][1,4]diazepin-5-yl)ethyl)piperidin-4-yl)butyl)-1H-imidazol-4-yl)propanamido)ethyl)carbamoyl)benzyl)amino)-6-oxohexyl)-3,3-dimethyl-5-sulfoindolin-2-ylidene)penta-1,3-dien-1-yl)-3,3-dimethyl-3H-indol-1-ium-1-yl)butane-1-sulfonate Tris(hydrotrifluoroacetate) fluorescent tracer from human muscarinic M2 receptor expressed in […] cells measured after 60 mins by Hoechst H33342 dye based confocal plate reader assay; type: cell-based
[7] = target: T2, Muscarinic acetylcholine receptor M2; experiment: Displacement of 4-(2-((1E,3E)-5-((E)-3,3-Dimethyl-1-(6-oxo-6-((2-(3-(1-(4-(1-(2-oxo-2-(11-oxo-10,11-dihydro-5H-dibenzo[b,e][1,4]diazepin-5-yl)ethyl)piperidin-4-yl)butyl)-1H-imidazol-4-yl)propanamido)ethyl)-amino)hexyl)-5-sulfoindolin-2-ylidene)penta-1,3-dien-1-yl)-3,3-dimethyl-3H-indol-1-ium-1-yl)butane-1-sulfonateHydrotrifluoroacetate fluorescent tracer from human muscarinic M2 receptor expressed in CHO-K9 cells by competition binding assay; type: cell-based; conditions: read-out: pA2 (converted); method in brief: as §2
[8] = target: T2, Muscarinic acetylcholine receptor M2; experiment: Displacement of 4-(2-((1E,3E)-5-((E)-1-(6-((3,5-Bis((2-(3-(1-(4-(1-(2-oxo-2-(11-oxo-10,11-dihydro-5H-dibenzo[b,e][1,4]diazepin-5-yl)ethyl)piperidin-4-yl)butyl)-1H-imidazol-4-yl)propanamido)ethyl)carbamoyl)benzyl)amino)-6-oxohexyl)-3,3-dimethyl-5-sulfoindolin-2-ylidene)penta-1,3-dien-1-yl)-3,3-dimethyl-3H-indol-1-ium-1-yl)butane-1-sulfonate Tris(hydrotrifluoroacetate) fluorescent tracer from human muscarinic M2 receptor expressed in CHO-K9 cells by competition binding assay; type: cell-based; conditions: read-out: pA2 (converted); method in brief: as §2
[9] = target: T3, Muscarinic acetylcholine receptor M2 (Homo sapiens) (UniProt P08172); experiment: Displacement of [3h]-NMS from human muscarinic M2 receptor expressed in CHO cells by radioligand binding assay; type: cell-based
T3 sequence (whole entry): T2 sequence (P08172 whole entry)

[10] = target: T4, Muscarinic acetylcholine receptor M1 (Homo sapiens) (UniProt P11229); experiment: Displacement of [3H]-NMS from human muscarinic M1 receptor expressed in CHO cells by scintillation counting method; type: cell-based
T4 sequence (whole entry): T1 sequence (P11229 whole entry)

[11] = target: Muscarinic acetylcholine receptor M2 (Homo sapiens) (UniProt P08172); experiment: Displacement of [3H]-UR-SK259 human muscarinic M2 receptor

O=C(CCC1=[N+]2C(=Cc3ccc(-c4cccs4)n3[B-]2(F)F)C=C1)NCCOCCOCCOCCOCCOCCOCCCN1CCN(CC(=O)N2c3ccccc3C(=O)Nc3cccnc32)CC1
Ki [1]: 8.91 nM

C[N+](C)(CCCCCC[N+](C)(C)CCCN1C(=O)c2ccccc2C1=O)CCCN1C(=O)c2ccccc2C1=O
Ki [2]: 407 nM | Ki [3]: 1410 nM | Ki [4]: 646 nM | Kb [5]: 148 nM | Ki [6]: 851 nM | Kb [7]: 457 nM | Kb [8]: 200 nM

O=C1CCCN1CC#CCN1CCCC1 [OXOTREMORINE]
Ki [3]: 851 nM | Ki [4]: 1020 nM | Ki [6]: 1780 nM

Cc1scc2c1N(C(=O)CN1CCN(CCCCCCCCCCNC(=O)Cc3ccc4c(c3)C(C)(C)C3=C5C=C6C7=[N+](CCC6OC5CCN34)c3ccc(S(=O)(=O)[O-])cc3C7(C)C)CC1)c1ccccc1NC2=O (centres undefined)
pK [9]: 10.3 | pK [10]: 10.5

CCC(=O)NCc1cc(C(=O)NCCN2CCC(N3CCC(n4c(=O)[nH]c5ccccc54)CC3)CC2)cc(C(=O)NCCN2CCN(CCCCC3CCN(CC(=O)N4c5ccccc5NC(=O)c5ccccc54)CC3)CC2)c1
Kd [11]: 0.813 nM
